Measured values: ChEMBL document CHEMBL4627292, “Diarylheptanoids with NO production inhibitory activity from Amomum kravanh” (Bioorg Med Chem Lett, 2020)

Assays:
[1] = tested on: RAW264.7; assay: Antiinflammatory activity in mouse RAW264.7 cells assessed as inhibition of LPS-induced nitric oxide production preincubated for 1 hr followed by LPS stimulation and measured after 24 hrs by Griess reagent based assay; type: functional, cell-based
[2] = Cytotoxicity against mouse RAW264.7 cells assessed as cell survival at 100 uM after 24 hrs by MTT assay relative to control; type: cell-based; details: read-out: Activity
In short: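 RAW264.7 seeded 5 × 10^3/well for 24 h at 37 °C, 5% CO2. Samples dissolved in DMSO and diluted in DMEM to final 100 μM with 1% DMSO; 1% DMSO as solvent control, cell-free medium as blank. After 24 h, MTT added for 4 h; medium removed, formazan dissolved in DMSO, absorbance read at 490 nm. % inhibition computed relative to solvent control after blank subtraction.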

Compound	IC50 [1] [µM]	viability at 24 h, 100 µM [2] [%]
COc1cc(C[C@@H](O)[C@@H]2C[C@@H](O)[C@@H](c3ccc(O)c(OC)c3)[C@H](c3ccc(O)c(OC)c3)O2)ccc1O	> 50	> 90
COc1cc(CC[C@H]2C[C@H](O)[C@@H](O)[C@@H](c3ccc(O)c(OC)c3)O2)ccc1O	21.8	> 90
COc1cc(C(=O)C[C@H]2C[C@@H](O)C[C@@H](c3ccc(O)c(OC)c3)O2)ccc1O	17.4	> 90
COc1cc(C[C@@H](O)[C@H]2C[C@H](O)[C@@H](c3ccc(O)c(OC)c3)[C@H](c3ccc(O)c(OC)c3)O2)ccc1O	> 50	> 90
COc1cc(C[C@H]2O[C@@H](CC(=O)c3ccc(O)c(OC)c3)C[C@H]2O)ccc1O	26.5	> 90
COc1cc(CC[C@H]2C[C@H](O)[C@H](O)[C@@H](c3ccc(O)c(OC)c3)O2)ccc1O	> 50	> 90
COc1cc(C[C@@H](O)[C@@H]2C[C@@H](O)[C@@H](c3cc(OC)c(O)c(OC)c3)[C@H](c3ccc(O)c(OC)c3)O2)ccc1O	23.6	> 90
COc1cc(C(=O)C[C@H]2C[C@H](O)C[C@@H](c3ccc(O)c(OC)c3)O2)ccc1O	> 50	> 90
COc1cc(C[C@H](O)[C@@H]2C[C@@H](O)C[C@H](c3ccc(O)c(OC)c3)O2)ccc1O	> 50	> 90
C[C@@H]1C[C@H]2[C@@H]3CCC4=CC(=O)C=C[C@]4(C)[C@@]3(F)[C@@H](O)C[C@]2(C)[C@@]1(O)C(=O)CO [DEXAMETHASONE]	32.5	
